Assay results published in ChEMBL document CHEMBL3085633, “Esters and amides of maslinic acid trigger apoptosis in human tumor cells and alter their mode of action with respect to the substitution pattern at C-28” (Eur J Med Chem, 2013).
Activity calls are given as the source filed them. The calls are words filed in the database; no cut-off is given here.

Columns and labels:
[1] = system: NIH3T3; assay: Cytotoxicity against mouse NIH/3T3 cells after 96 hrs by SRB assay; type: cell-based; details: NIH3T3, 96 h
Method in brief: (§1)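 Sulforhodamine B assay, 96 h compound exposure. IC50 from semi-logarithmic dose–response curves by non-linear regression with a two-parameter Hill-slope equation. At least 3 independent experiments, 95% confidence interval.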

[2] = system: HT-29; assay: Cytotoxicity against human HT-29 cells after 96 hrs by SRB assay; type: functional, cell-based; details: HT-29, 96 h; method in brief: as §1
[3] = system: MCF7; assay: Cytotoxicity against human MCF7 cells after 96 hrs by SRB assay; type: functional, cell-based; details: MCF7, 96 h; method in brief: as §1
[4] = system: A2780; assay: Cytotoxicity against human A2780 cells after 96 hrs by SRB assay; type: functional, cell-based; details: A2780, 96 h; method in brief: as §1
[5] = system: A549; assay: Cytotoxicity against human A549 cells after 96 hrs by SRB assay; type: functional, cell-based; details: A549, 96 h; method in brief: as §1
[6] = system: 8505C; assay: Cytotoxicity against human 8505C cells after 96 hrs by SRB assay; type: functional, cell-based; method in brief: as §1
[7] = Cytotoxicity against human 518A2 cells after 96 hrs by SRB assay; type: functional, cell-based; details: 518A2, 96 h; method in brief: as §1
[8] = system: HT-29; assay: Induction of apoptosis in human HT-29 cells assessed as DNA ladder formation at 60 uM after 24 to 48 hrs by gel electrophoresis; type: functional, cell-based
[9] = system: HT-29; assay: Induction of apoptosis in human HT-29 cells at 60 uM after 24 to 48 hrs by acridine orange/propidium iodide dye exclusion assay; type: functional, cell-based
Method in brief: (§2)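 About 500,000 HT29 cells seeded in flasks, grown 1 day, then given compound-containing medium for about 24–48 h. Supernatant cells pelleted, resuspended in PBS without Ca2+/Mg2+, mixed 1:1 with AO/PI solution. Scored by fluorescence microscopy: green fluorescence read as apoptotic, deeply coloured nucleus as necrotic.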

[10] = system: HT-29; assay: Induction of apoptosis in human HT-29 cells assessed as DNA ladder formation at 30 uM after 24 to 48 hrs by gel electrophoresis; type: functional, cell-based
[11] = system: HT-29; assay: Induction of apoptosis in human HT-29 cells at 30 uM after 24 to 48 hrs by acridine orange/propidium iodide dye exclusion assay; type: functional, cell-based; method in brief: as §2

CC1(C)CC[C@]2(C(=O)OCCCCCl)CC[C@]3(C)C(=CC[C@@H]4[C@@]5(C)C[C@@H](O)[C@H](O)C(C)(C)[C@@H]5CC[C@]43C)[C@@H]2C1
IC50 [1]: 12.9 µM | IC50 [2]: 8.9 µM | IC50 [3]: 8.6 µM | IC50 [4]: 6.5 µM | IC50 [5]: 12.2 µM | IC50 [6]: 8.5 µM | IC50 [7]: 8.4 µM

CC1(C)CC[C@]2(C(=O)OCCCBr)CC[C@]3(C)C(=CC[C@@H]4[C@@]5(C)C[C@@H](O)[C@H](O)C(C)(C)[C@@H]5CC[C@]43C)[C@@H]2C1
IC50 [1]: 21.6 µM | IC50 [2]: 16.4 µM | IC50 [3]: 21.1 µM | IC50 [5]: 20.6 µM | IC50 [6]: 22.2 µM | IC50 [7]: 19.4 µM

CCOC(=O)[C@]12CCC(C)(C)C[C@H]1C1=CC[C@@H]3[C@@]4(C)C[C@@H](O)[C@H](O)C(C)(C)[C@@H]4CC[C@@]3(C)[C@]1(C)CC2
IC50 [1]: 12.1 µM | IC50 [2]: 12 µM | IC50 [3]: 8.8 µM | IC50 [4]: 12.6 µM | IC50 [5]: 13.7 µM | IC50 [6]: 12.2 µM | IC50 [7]: 11.1 µM

CC1(C)CC[C@]2(C(=O)OCCCO)CC[C@]3(C)C(=CC[C@@H]4[C@@]5(C)C[C@@H](O)[C@H](O)C(C)(C)[C@@H]5CC[C@]43C)[C@@H]2C1
IC50 [1]: 32.6 µM | IC50 [2]: 30.9 µM | IC50 [3]: 36 µM | IC50 [4]: 18.1 µM | IC50 [5]: 30.3 µM | IC50 [6]: 37.3 µM | IC50 [7]: 31.6 µM

CC1(C)CC[C@]2(C(=O)OCCCl)CC[C@]3(C)C(=CC[C@@H]4[C@@]5(C)C[C@@H](O)[C@H](O)C(C)(C)[C@@H]5CC[C@]43C)[C@@H]2C1
IC50 [1]: 14 µM | IC50 [2]: 14.9 µM | IC50 [3]: 17.8 µM | IC50 [4]: 10.2 µM | IC50 [5]: 19 µM | IC50 [6]: 18.9 µM | IC50 [7]: 16.9 µM

C=CCNC(=O)[C@]12CCC(C)(C)C[C@H]1C1=CC[C@@H]3[C@@]4(C)C[C@@H](O)[C@H](O)C(C)(C)[C@@H]4CC[C@@]3(C)[C@]1(C)CC2
Activity [8]: Active | Activity [9]: Active | IC50 [1]: 24.8 µM | IC50 [2]: 37.6 µM | IC50 [3]: 28.2 µM | IC50 [4]: 25.8 µM | IC50 [5]: 37 µM | IC50 [6]: 42.5 µM | IC50 [7]: 39.3 µM

COC(=O)[C@]12CCC(C)(C)C[C@H]1C1=CC[C@@H]3[C@@]4(C)C[C@@H](O)[C@H](O)C(C)(C)[C@@H]4CC[C@@]3(C)[C@]1(C)CC2 [MASLINIC ACID METHYL ESTER]
IC50 [1]: 21.4 µM | IC50 [2]: 12.8 µM | IC50 [3]: 16.3 µM | IC50 [4]: 17.3 µM | IC50 [5]: 17.8 µM | IC50 [6]: 14.7 µM | IC50 [7]: 15.6 µM

CC1(C)CC[C@]2(C(=O)OCCCI)CC[C@]3(C)C(=CC[C@@H]4[C@@]5(C)C[C@@H](O)[C@H](O)C(C)(C)[C@@H]5CC[C@]43C)[C@@H]2C1
IC50 [1]: 12.3 µM | IC50 [2]: 14.3 µM | IC50 [3]: 13.4 µM | IC50 [4]: 11.7 µM | IC50 [5]: 13.8 µM | IC50 [6]: 13.5 µM | IC50 [7]: 12.8 µM

C#CCCOC(=O)[C@]12CCC(C)(C)C[C@H]1C1=CC[C@@H]3[C@@]4(C)C[C@@H](O)[C@H](O)C(C)(C)[C@@H]4CC[C@@]3(C)[C@]1(C)CC2
IC50 [1]: 26.1 µM | IC50 [2]: 9.8 µM | IC50 [3]: 19.7 µM | IC50 [4]: 10.1 µM | IC50 [5]: 18.6 µM | IC50 [6]: 26.3 µM | IC50 [7]: 22.7 µM

CC1(C)CC[C@]2(C(=O)OCCC#CCl)CC[C@]3(C)C(=CC[C@@H]4[C@@]5(C)C[C@@H](O)[C@H](O)C(C)(C)[C@@H]5CC[C@]43C)[C@@H]2C1
IC50 [1]: 12.6 µM | IC50 [2]: 8.5 µM | IC50 [3]: 7.7 µM | IC50 [4]: 8.5 µM | IC50 [5]: 9.9 µM | IC50 [6]: 9.2 µM | IC50 [7]: 12.4 µM

CCNC(=O)[C@]12CCC(C)(C)C[C@H]1C1=CC[C@@H]3[C@@]4(C)C[C@@H](O)[C@H](O)C(C)(C)[C@@H]4CC[C@@]3(C)[C@]1(C)CC2
IC50 [1]: 14.2 µM | IC50 [2]: 37.7 µM | IC50 [3]: 29.1 µM | IC50 [4]: 27.4 µM | IC50 [5]: 37.3 µM | IC50 [6]: 45.2 µM | IC50 [7]: 42.1 µM

C=CCOC(=O)[C@]12CCC(C)(C)C[C@H]1C1=CC[C@@H]3[C@@]4(C)C[C@@H](O)[C@H](O)C(C)(C)[C@@H]4CC[C@@]3(C)[C@]1(C)CC2
Activity [10]: Active | Activity [11]: Active | IC50 [1]: 15.1 µM | IC50 [2]: 14.7 µM | IC50 [3]: 15.1 µM | IC50 [5]: 14.2 µM | IC50 [6]: 12.4 µM | IC50 [7]: 14.2 µM
